Screening results (PubChem BioAssay)
An excerpt weighted towards active compounds, which were near 4.8% of everything screened.
NALP1 yeast inh: NALP1 inflammasome inhibitors in reconstituted yeast, colorimetric, S. cerevisiae, triplicate retest; inhibition, % at 10 µM; S. cerevisiae NALP1/ASC/caspase-1 growth, X-gal OD620, 72 h; 280,000 compounds, 0.61% hits; in the data active = inhibition mostly above about 24%, no sharp cut-off; inactive = mostly below about 32%
Calb FLC: C. albicans growth inhibition with fluconazole, primary screen, CaCi-2 strain, Alamar Blue fluorescence; 300,000 compounds, 0.57% hits; growth inhibition, % (no concentration beside the values); AID 1979, 2009; C. albicans CaCi-2 + fluconazole, 48 h;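 active = growth inhibition above about 58% in most replicates, limit read from the data, passing the limit was not always enough; inconclusive = exactly half the replicates above a set limit; inactive = most replicates below a set limit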;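 note: all wells also contain fluconazole at 8 µg/ml as a sub-toxic cotreatment; 0% = median of DMSO wells and 100% = median of geldanamycin control wells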
NALP3 yeast inh: NALP3 inflammasome inhibitors in reconstituted yeast, primary screen, luminescence, uHTS | Yeast reconstituted NLRP3/ASC/caspase-1, beta-gal luminescence, 24 h | inhibition, % at 10 µM | 330,000 compounds, 0.39% hits | AID 2825, 2010;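 active = inhibition of 50% or more; inactive = inhibition below 50%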;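 note: plate controls were induced DMSO wells for no effect and uninduced yeast grown without galactose for full effect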
ATG4B inh: ATG4B protease inhibitors, primary screen, biochemical, fluorescence, uHTS | Cysteine protease ATG4B (Homo sapiens), Q9Y4P1 | ATG4B cleavage of LC3-PLA2, NBD-HPC fluorescence, 1 h | inhibition, % at 8.33 µM | 340,000 compounds, 0.51% hits | AID 504462, 2011; in the data active = inhibition above about 40%
Target sequence (Q9Y4P1 whole entry, looked up): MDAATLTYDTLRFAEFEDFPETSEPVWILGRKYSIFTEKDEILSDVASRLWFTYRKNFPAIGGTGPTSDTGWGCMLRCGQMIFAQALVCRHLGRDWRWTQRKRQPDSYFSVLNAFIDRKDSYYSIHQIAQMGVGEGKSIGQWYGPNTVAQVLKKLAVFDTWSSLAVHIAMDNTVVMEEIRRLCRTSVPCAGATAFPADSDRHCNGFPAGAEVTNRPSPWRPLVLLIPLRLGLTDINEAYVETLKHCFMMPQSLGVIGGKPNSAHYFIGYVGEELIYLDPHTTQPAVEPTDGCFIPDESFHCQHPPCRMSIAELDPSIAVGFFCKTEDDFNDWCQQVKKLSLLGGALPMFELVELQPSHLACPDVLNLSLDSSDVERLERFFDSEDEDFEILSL
ALR inh: inhibitors of human ALR sulfhydryl oxidase, primary screen, biochemical, H2O2 detection, HRP-luminol luminescence, single point | FAD-linked sulfhydryl oxidase ALR (Homo sapiens), P55789 | purified ALR, DTT oxidation | inhibition, % (no concentration beside the values) | 290,000 compounds, 3.8% hits | AID 485317, 2010;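 active = mean replicate inhibition above about 79%, with every replicate also reaching it, limit read from the data; inconclusive = only one of the two criteria met; inactive = mean below limit and not every replicate reaching it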
Target sequence (P55789 whole entry, looked up): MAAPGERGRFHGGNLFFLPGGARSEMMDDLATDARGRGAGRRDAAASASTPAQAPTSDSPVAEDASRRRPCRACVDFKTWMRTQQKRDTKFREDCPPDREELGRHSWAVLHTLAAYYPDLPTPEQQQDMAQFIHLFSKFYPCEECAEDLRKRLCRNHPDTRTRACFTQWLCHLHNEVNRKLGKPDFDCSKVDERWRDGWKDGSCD
UCH37 DUB inh: inhibitors of human UCH37 deubiquitinase, primary screen, biochemical, Ub-AMC cleavage, fluorescence. Ubiquitin carboxyl-terminal hydrolase isozyme L5 (Homo sapiens), Q9Y5K5. purified proteasome/UCH37. inhibition, % (concentration not given with the values). 330,000 compounds, 0.33% hits. AID 588478, 2011;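 active = mean inhibition over replicate wells above about 20%, limit read from the data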;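 note: 0% = compound-free wells with enzyme and 100% = wells lacking proteasome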
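System: Proteasome-associated human UCH37 deubiquitinase; Input: 0.15 nM proteasome in added enzyme buffer; Also added: Ub-AMC substrate from 1 µM stock; Incubation: 30 min compound-proteasome preincubation then 25 min substrate reaction, room temperature; Detection: fluorescence, ex 355 nm, em 460 nm; Read-out: % inhibition of Ub-AMC cleavage fluorescence; Benchmarks: no-proteasome and no-compound wells.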
Active calls of the source: *; u = inconclusive; x = not tested or not shown.

SMILES	NALP1 yeast inh	Calb FLC	NALP3 yeast inh	ATG4B inh	ALR inh	UCH37 DUB inh
CNc1c(N)c(=O)oc2ccccc12	0.6	-9.4	1.1	0.6	92.5*	3.0
CN(C)C=NC(=S)Nc1ccc(Cl)c(Cl)c1	x	x	x	x	x	2.4
COc1cccc(C=NNC(=O)C(=O)NCc2cccnc2)c1O	x	x	x	x	x	7.4
CC1CC(Nc2ccccc2)c2ccccc2N1C(=O)c1ccco1 (configuration not stated)	-7.2	63.4	9.9	0.0	98.7*	5.8
Cc1ccccc1C([O-])=Nc1ccc[n+](-c2nc3ccccc3nc2NS(=O)(=O)c2ccccc2)c1	11.2	-1.3	5.6	-15.9	89.0*	3.8
CCN(CCCNC(=O)CC(C(=O)N1CCc2ccccc21)n1ccnc1)c1cccc(C)c1 (configuration not stated)	5.9	20.4	17.9	3.6	99.0*	5.3
Cc1ncc(CO)c(C=NN=Cc2ccccc2O)c1O	x	x	x	x	x	3.9
Cc1ccccc1OCC(=O)Nc1ccc(S(=O)(=O)Nc2ccccn2)cc1	19.2	-21.5	2.1	-6.8	98.5*	-4.9
Cc1cccc(C(=O)NC(=S)NNC(=O)c2ccc(Cl)cc2)c1	43.1	-2.7	x	-0.3	96.1*	3.5
CCCN1CNc2c(c(=O)[nH]c(=S)n2CCc2ccccc2)C1	1.6	-21.0	10.9	-2.4	91.3*	1.4
O=C(NN=Cc1ccco1)C12CC3CC(CC(C3)C1)C2	x	x	x	x	x	-0.3
COc1cc(-c2cc(=O)c3ccccc3o2)ccc1O	5.3	16.2	37.8	-5.3	99.3*	-2.8
Cc1ccc(S(=O)(=O)Nc2nc(C)c(NC(=O)OCCCl)s2)cc1	17.4	-17.4	9.1	-5.2	98.3*	1.1
Cc1ccc(O)c(NC(=O)CCC2CCCCC2)c1	12.9	-9.0	26.0	0.5	-4.0	-1.8
COc1ccc(C2SCC(=O)N2c2ccc(C)cc2)cc1 (configuration not stated)	3.1	1.5	-4.9	-8.7	31.5	3.3
O=C(NN=Cc1cccc(Br)c1)c1ccccc1-n1cccc1	x	x	x	x	x	2.4
COC(=O)NN=Cc1cn(CCOc2ccccc2OC)c2ccccc12	x	x	x	x	x	0.6
Oc1ccc(C=NNC(=S)N2CCOCC2)cc1	x	x	x	x	x	8.5
COc1ccc(-c2nc(CS(=O)CC(=O)NCc3ccc4c(c3)OCO4)c(C)o2)cc1OC (configuration not stated)	14.7	-28.2	18.0	-4.0	98.8*	2.6
Cc1ccc(Nc2c(N)c(=O)oc3ccccc23)cc1	9.0	-26.9	39.6	5.3	x	-1.6
O=C(NN=Cc1ccc(Cl)c([N+](=O)[O-])c1)c1cnccn1	x	x	x	x	x	6.2
O=C(COc1ccccc1)NNc1nc2ccccc2s1	x	-4.5	8.8	-4.5	99.2*	0.2
Cc1ccc(C)c(S(=O)(=O)N2CCN(c3ncccn3)CC2)c1	33.8*	4.6	42.6	4.5	-10.7	3.0
COc1cc(C(=O)Nc2c(C(=O)O)[nH]c3ccc(C)cc23)cc(OC)c1OC	28.1	-0.8	3.2	0.9	95.7*	4.8
Cc1cc(NCCOCCO)n2ncc(-c3ccc(Cl)cc3)c2n1	20.9	40.8	3.8	-12.3	98.2*	-71.1
SMILES	NALP1 yeast inh	Calb FLC	NALP3 yeast inh	ATG4B inh	ALR inh	UCH37 DUB inh
C/C(CCc1ccc2c(c1)OCO2)=N\NC(=S)NC(C)C	-10.3	3.1	5.7	-4.6	85.1*	x
Cc1cccc(C=NNC(=O)c2cc(-c3cccnc3)nc3c2c(C)nn3-c2ccccc2)c1	x	x	x	x	x	-264.0
Cc1ccc(N2NC(=O)/C(=C/c3ccc(-c4ccc(Cl)c(C(=O)O)c4)o3)C2=O)cc1	18.2	-3.1	15.0	10.4	98.6*	5.5
COc1cc([C@@H]2c3cc4c(cc3[C@@H](NC3CCN(Cc5ccccc5)CC3)[C@H]3COC(=O)[C@H]23)OCO4)cc(OC)c1O	x	101.1*	x	x	x	x
CCc1nc(Nc2ccc(O)cc2)c2oc3ccccc3c2n1	9.7	17.9	28.2	-14.6	92.9*	-2.2
CS(=O)(=O)c1ccc2c(c1)sc1nc(=O)c(/C=C3/C=CC(=O)C(O)=C3)c(N)n12	11.8	-6.4	9.2	2.9	90.0*	19.7
Cc1ccnc(NC(c2ccccc2)c2ccc3cccnc3c2O)c1 (configuration not stated)	x	x	x	13.1	x	1.8
CC1(C)CC(=NNC(=S)Nc2ccccc2F)c2cc(O)ccc2O1	x	x	x	x	x	-41.3
CN(Cc1ccccc1)C(=O)c1cc2ccccc2o1	8.1	-1.8	27.3	-0.8	12.7	0.4
Cc1ccc(Nc2nc(N=CN(C)C)n[nH]2)cc1C	x	x	x	x	x	2.8
CC(C)c1ccc(N=C2NN=C(c3cccs3)CS2)cc1	37.5*	-20.3	23.0	-3.4	-0.5	1.6
CC(C)C1=Nc2cccc3cccc(c23)N1	11.8	5.6	21.9	0.6	x	6.1
O=C1C=CC(=O)N1c1ccc(O)cc1	-4.9	-5.6	1.7	-1.8	1.2	4.7
CCCCC(NC(=O)CCc1c(C)c2cc3c4c(oc3c(C)c2oc1=O)CCCC4)C(=O)O (configuration not stated)	-3.0	10.4	1.1	12.7	95.9*	-62.2
O=C(/C=C/c1cccs1)NC(=S)NNC(=O)Cc1cccs1	-56.3	-5.9	14.6	-8.1	32.5	1.5
CCOC(=O)C(C#N)=NNc1ccc(S(=O)(=O)Nc2nc(C)cc(C)n2)cc1	x	x	x	x	x	10.7
COc1ccc(-c2nc(CS(=O)CC(=O)NCCC3=CCCCC3)c(C)o2)cc1 (configuration not stated)	11.7	-0.4	-3.7	4.0	99.2*	5.8
CCN(CC)CCCN(C(=O)c1ccc(F)cc1)c1nc(-c2ccc(OC)cc2)cs1	14.7	-13.5	31.7	-3.1	x	2.9
CCc1ccccc1NC(=O)CSc1nnc([C@@H](N)Cc2ccccc2)o1	13.1	x	5.0	-3.4	-5.8	2.2
O=C(Nc1cc(Cl)c(O)c(Cl)c1)C1CCCO1 (configuration not stated)	1.7	31.5	7.6	3.2	98.4*	0.9
c1ccc(COc2ccccc2CNC23CC4CC(CC(C4)C2)C3)cc1	-2.2	94.9*	4.3	33.6	-12.4	2.8
